The values below come from ChEMBL document CHEMBL1126763, “Nonpeptide angiotensin II receptor antagonists. Synthesis and biological activity of potential prodrugs of benzimidazole-7-carboxylic acids” (J Med Chem, 1993).

Series [1] can be described thus: Tested for half- life in rat small intestine homogenate (1%). Format: ADME. The procedure, abridged: (§1)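 Prodrugs (final 10 μg/mL) were incubated at 37 °C in rat 1% small intestine homogenate, 2% liver homogenate or 10% plasma. Aliquots taken from 10 s to 30 min were deproteinized with methanol, and the residue was redissolved in 1/15 M phosphate buffer. Released parent acid was measured by HPLC (ODS column, UV 258 nm, 0.01 M KH2PO4/MeCN 55/45). t1/2 was taken from the concentration change; mean ± SD, n = 3.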

Series [2] can be described thus: Tested for Half- life in rat liver homogenate (2%). It counts as ADME. In short, it runs like this:
as §1

A short description of series [3]: Tested for Half- life in rat plasma homogenate (10%) at 37 degree Centigrade. It counts as ADME. The procedure, abridged: as §1
Series [4] concerns the target T1, Angiotensin II receptor (Rattus norvegicus) (UniProt P29089+P25095+P35351). The series can be described thus: Inhibitory activity on AII (100 ng/kg iv)-induced pressor response after administration at 0.1 mg/kg po in conscious male Sprague-Dawley rats at 3 h. Format: functional, organism-based. Also noted: dose 0.1 mg/kg. In short, it runs like this: (§2)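 Conscious male Sprague-Dawley rats received test compounds orally at 0.1 mg/kg. AII (100 ng/kg iv) was given as a pressor challenge at each time point after dosing, and percent inhibition of the pressor response was recorded. Experiments were run in duplicate (n = 2); parent drug and one ester used n = 3. Inhibition may vary by less than 30%.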

The target in series [5] is T1, Angiotensin II receptor (Rattus norvegicus). The series is described as follows: Inhibitory activity on AII (100 ng/kg iv)-induced pressor response after administration at 0.1 mg/kg po in conscious male Sprague-Dawley rats at 2 h. Also noted: dose 0.1 mg/kg. It counts as functional, organism-based. The procedure, abridged:
as §2

The target is the same in series [6]. The series can be described thus: Inhibitory activity on AII (100 ng/kg iv)-induced pressor response after administration at 0.1 mg/kg po in conscious male Sprague-Dawley rats at 7 h. It counts as functional, organism-based. Further details: dose 0.1 mg/kg. The procedure, abridged: as §2
The target is the same in series [7]. The series is described as follows: Inhibitory activity on AII (100 ng/kg iv)-induced pressor response after administration at 0.1 mg/kg po in conscious male Sprague-Dawley rats at 24 h. It counts as functional, organism-based. Also noted: dose 0.1 mg/kg. In short, it runs like this: as §2
For series [8] the target is unchanged. The series is described as follows: Inhibitory activity on AII (100 ng/kg iv)-induced pressor response at 0.1 mg/kg po in conscious male Sprague-Dawley rats at 1 h. Format: functional, organism-based. Further details: dose 0.1 mg/kg. The procedure, abridged:
as §2

Series [9] shares this target. The series is described as follows: Inhibitory effect on AII (100 ng/kg iv)-induced pressor response after administration at 0.1 mg/kg po in conscious male Sprague-Dawley rats at 0.5 h. Further details: dose 0.1 mg/kg. It counts as functional, organism-based. The procedure, abridged:
as §2

Series [10] has the same target. The series can be described thus: Inhibitory activity on AII (100 ng/kg iv)-induced pressor response after administration at 0.1 mg/kg po in conscious male Sprague-Dawley rats at 5 h. Format: functional, organism-based. Further details: dose 0.1 mg/kg. The procedure, abridged: as §2
The test system of series [11] is Rattus norvegicus. The series can be described thus: Inhibitory activity on AII (100 ng/kg iv) -induced pressor response after administration at 0.1 mg/kg po in Dawley rats at 0.5 h. Format: functional. The procedure, abridged:
as §2

Series [12] deals with Rattus norvegicus. The series can be described thus: Inhibitory activity on AII (100 ng/kg iv) -induced pressor response after administration at 0.1 mg/kg po in Dawley rats at 1 h. Format: functional. The procedure, abridged:
as §2

Series [13] in a line: Tested against A II at (100 ng/kg iv) in Dawley rats (n=2). 24 h. Format: functional. The procedure, abridged: as §2

For `CCOc1nc2cccc(C(=O)OC(C)OC(=O)OC3CCCCC3)c2n1Cc1ccc(-c2ccccc2-c2nnn[nH]2)cc1` (stereo not drawn) [CANDESARTAN CILEXETIL], the half-life came out at 4.92 min in series [1], 2.29 min in [2] and 2.73 min in [3].
Regarding `CCCCc1nc2cccc(C(=O)OCOC(=O)C(C)(C)C)c2n1Cc1ccc(-c2ccccc2-c2nn[nH]n2)cc1`, the inhibition in series [4] turned out to be 95%; in series [5] it was 96%; in series [6], 86%; in series [7] it was 50%; in [8], 90%; in series [9], 58%. Besides, the inhibition in [10] is 92%. In addition, the half-life in series [1] stood at 1.08 min; in series [2] it was 3.61 min; in series [3], 0.69 min.
On to `CCCCc1nc2cccc(C(=O)O)c2n1Cc1ccc(-c2ccccc2-c2nn[nH]n2)cc1`, for which the results for the inhibition in vivo at 0.1 mg/kg in series [11] and in series [12] were 8% and 33%, respectively. Also, the inhibition was 45% in series [5] and 42% in [7].
Turning to `CCOc1nc2cccc(C(=O)OCOC(=O)C(C)(C)C)c2n1Cc1ccc(-c2ccccc2-c2nn[nH]n2)cc1`, the inhibition was 86% in [4]; 88% in [5]; 86% in [6]; 43% in series [7]; 77% in series [8]; 42% in [9]. In series [10], this compound yielded an inhibition of 87%. Also, the figures for the half-life in [1], in series [2] and in series [3] were 0.3 min, 0.48 min and 0.15 min, respectively.
For the compound `CCCCc1nc2cccc(C(=O)OCCN3CCCCC3)c2n1Cc1ccc(-c2ccccc2-c2nn[nH]n2)cc1`, the values for the inhibition in vivo at 0.1 mg/kg in [11] and in [12] were 20% and 47%, respectively. Besides, the inhibition in series [4] is 69%; in series [5] it was 46%; in [6] it was 49%; in [7] it was 28%; in series [10], 62%.
Take `CCCCc1nc2cccc(C(=O)OCCN3CCOCC3)c2n1Cc1ccc(-c2ccccc2-c2nn[nH]n2)cc1`: the inhibition in vivo at 0.1 mg/kg turned out to be 67% in series [11] and 94% in [12]. In addition, the inhibition in series [4] came to 96%; in series [5] it was 96%; in [6], 96%; in [7], 66%; in series [10], 96%.
Consider `CCCCc1nc2cccc(C(=O)OCCN(C)C)c2n1Cc1ccc(-c2ccccc2-c2nn[nH]n2)cc1`, for which the inhibition in vivo at 0.1 mg/kg in series [11] worked out at 0%; in series [12], 19%. Moreover, the inhibition in series [4] is 32%; in [5], 27%; in [6] it was 14%; in series [7], 9%; in [10], 26%.
For `CCCCc1nc2cccc(C(=O)OCC)c2n1Cc1ccc(-c2ccccc2-c2nn[nH]n2)cc1`, the inhibition in vivo at 0.1 mg/kg came to 7% in series [11] and 25% in series [12]. The inhibition in series [5] worked out at 46%; in [6], 63%; in series [7] it was 47%; in series [10], 68%.
In the case of `CCCCc1nc2cccc(C(=O)OCc3oc(=O)oc3C)c2n1Cc1ccc(-c2ccccc2-c2nnn(Cc3oc(=O)oc3C)n2)cc1.CCCCc1nc2cccc(C(=O)OCc3oc(=O)oc3C)c2n1Cc1ccc(-c2ccccc2-c2nnnn2Cc2oc(=O)oc2C)cc1`, the inhibition in series [4] stood at 60%; in [5], 33%; in series [6], 46%; in series [8], 9%; in series [9] it was 7%; in series [10], 59%. Moreover, the Inhibition in [13] stood at 17%.
On to `CCCCc1nc2cccc(C(=O)O)c2n1Cc1ccc(-c2ccccc2-c2nnn(C)n2)cc1`, for which the inhibition in vivo at 0.1 mg/kg in series [11] was 22%; in [12], 26%. The inhibition amounted to 9% in [4]; 6% in series [5]; 26% in series [6]; 23% in series [7]; 13% in [10].
For the compound `CCCCc1nc2cccc(C(=O)O)c2n1Cc1ccc(-c2ccccc2-c2nnnn2C)cc1`, the inhibition in vivo at 0.1 mg/kg in series [11] amounted to 12%; in series [12], 29%. Besides, the inhibition in [4] is 56%; in series [5] it was 29%; in [6] it was 53%; in [7], 16%; in [10], 59%.
In the case of `CCCCc1nc2cccc(C(=O)OC)c2n1Cc1ccc(-c2ccccc2-c2nn[nH]n2)cc1`, the values for the inhibition in vivo at 0.1 mg/kg in [11] and in series [12] were 11% and 52%, respectively. Moreover, the inhibition in series [4] came to 47%; in series [5], 50%; in series [6] it was 27%; in series [7], 11%; in [10] it was 38%.
Consider `CCCCc1nc2cccc(C(=O)OCCO)c2n1Cc1ccc(-c2ccccc2-c2nn[nH]n2)cc1`, for which the inhibition in vivo at 0.1 mg/kg in series [11] and in [12] was 7% throughout. Moreover, the inhibition in [4] is 11%; in [5] it was 10%; in series [6], 25%; in [7] it was 20%; in series [10] it was 21%.
`CCCCOC(=O)c1cccc2nc(CCCC)n(Cc3ccc(-c4ccccc4-c4nn[nH]n4)cc3)c12`: the values for the inhibition in vivo at 0.1 mg/kg in series [11] and in series [12] were 16% and 40%, respectively. In addition, the inhibition is 78% in series [4]; 80% in series [5]; 90% in series [6]; 76% in [7]; 88% in [10].
Turning to `CCCCc1nc2cccc(C(=O)O)c2n1Cc1ccc(-c2ccccc2-c2nnn(COC(=O)C(C)(C)C)n2)cc1.CCCCc1nc2cccc(C(=O)O)c2n1Cc1ccc(-c2ccccc2-c2nnnn2COC(=O)C(C)(C)C)cc1`, the inhibition in series [4] turned out to be 63%; in series [5], 33%; in series [6] it was 69%; in series [7] it was 32%; in series [8], 4%; in [9] it was 7%. The same compound had an inhibition in series [10] of 67%. Besides, the half-life is 22.7 min in series [1], 9.8 min in series [2] and 3.94 min in series [3].
For the compound `CCOc1nc2cccc(C(=O)OCOC(=O)C(C)C)c2n1Cc1ccc(-c2ccccc2-c2nn[nH]n2)cc1`, the inhibition in [4] stood at 52%; in series [5], 56%; in series [6], 20%; in [7] it was 6%; in series [8] it was 40%; in series [9] it was 80%. This compound also yielded an inhibition in [10] of 44%.
